Results: ChEMBL document CHEMBL1140815, “Synthesis and structure-activity relationship studies of tyrosine-based antagonists at the human P2X7 receptor” (Bioorg Med Chem Lett, 2008)

What was measured:
[1] = test system: THP-1; assay: Inhibition of BzATP-stimulated IL1-beta release in human THP1 cells at 1 uM by ELISA; assay type: functional
[2] = molecular target: T1, P2X purinoceptor 7 (Homo sapiens, UniProt Q99572); assay: Antagonist activity at human purinergic P2X7 receptor expressed in HEK293 cells assessed as inhibition of BzATP-induced ethidium bromide uptake; assay type: functional, cell-based
T1 sequence (Q99572 whole entry): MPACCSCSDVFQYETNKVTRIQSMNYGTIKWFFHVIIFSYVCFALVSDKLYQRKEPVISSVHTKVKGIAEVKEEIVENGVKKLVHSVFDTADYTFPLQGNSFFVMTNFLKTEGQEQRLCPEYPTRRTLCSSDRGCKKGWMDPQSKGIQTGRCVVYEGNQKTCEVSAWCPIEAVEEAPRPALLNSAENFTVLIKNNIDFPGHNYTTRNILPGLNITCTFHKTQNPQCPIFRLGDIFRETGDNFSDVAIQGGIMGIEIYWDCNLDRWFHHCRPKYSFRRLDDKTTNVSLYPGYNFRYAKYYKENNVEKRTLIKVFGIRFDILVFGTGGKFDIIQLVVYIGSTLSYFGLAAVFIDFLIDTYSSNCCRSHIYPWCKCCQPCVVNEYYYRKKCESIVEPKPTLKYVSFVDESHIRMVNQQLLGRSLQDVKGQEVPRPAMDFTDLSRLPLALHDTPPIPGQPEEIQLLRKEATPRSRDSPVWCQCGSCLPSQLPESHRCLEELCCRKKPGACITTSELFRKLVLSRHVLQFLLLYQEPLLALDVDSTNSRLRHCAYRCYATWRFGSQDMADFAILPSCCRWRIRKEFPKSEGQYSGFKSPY
In short: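 Adherent HEK293 cells stably expressing human P2X7, resuspended at 2.5×10^6 cells/ml in HEPES salt solution (mM: ethidium bromide 0.1, EDTA 1, glucose 5, HEPES 20, KCl 140; pH 7.4). Cells added to compound-containing wells, then BzATP; 37°C for 120 min. Ethidium accumulation read by fluorescence (ex 530/em 590). IC50 from concentration–response curves; mean ± SD, 3–11 repeats.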

[3] = molecular target: T2, P2X purinoceptor 7 (Homo sapiens) (UniProt Q99572); assay: Antagonist activity at human purinergic P2X7 receptor expressed in HEK293 cells assessed as inhibition of BzATP-induced ethidium bromide uptake at 10 uM; assay type: functional, cell-based
T2 sequence (whole entry): T1 sequence (Q99572 whole entry)

[4] = molecular target: T1, P2X purinoceptor 7; assay: Antagonist activity at human purinergic P2X7 receptor expressed in HEK293 cells assessed as inhibition of ATP-induced K(+) efflux; assay type: functional, cell-based
[5] = test system: THP-1; assay: Inhibition of BzATP-stimulated IL1-beta release in human THP1 cells by ELISA; assay type: functional, cell-based
In short: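 Compound given as a 30 min pretreatment, then 1 mM BzATP for 30 min. Mature IL-1β in the centrifuged supernatant quantified by ELISA.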

IC50 [2] [nM] | inhibition [3] [%] | IC50 [4] [nM] | IC50 [5] [nM] | SMILES | inhibition at 1 µM [1] [%]
256 |  |  |  | Cc1ccc(S(=O)(=O)Oc2ccc(C[C@H](NC(=O)OCc3ccccc3)C(=O)N3CCN(C(=O)c4ccccc4)[C@H](C)C3)cc2)cc1 | 65
 | 28 |  |  | O=C(N[C@@H](Cc1ccc(OS(=O)(=O)c2ccc(NC(=S)NCCCCNC(=S)Nc3ccc(S(=O)(=O)Oc4ccc(C[C@H](NC(=O)OCc5ccccc5)C(=O)N5CCN(C(=O)c6ccccc6)CC5)cc4)cc3)cc2)cc1)C(=O)N1CCN(C(=O)c2ccccc2)CC1)OCc1ccccc1 | 37
 |  | 40 |  | CC(C)(C)OC(=O)N1CCN(C(=O)[C@H](Cc2ccc(OS(=O)(=O)c3cccc4cnccc34)cc2)NS(=O)(=O)c2cccc3cnccc23)CC1 | 
517 |  |  |  | CC(C)(C)OC(=O)N1CCN(C(=O)[C@H](Cc2ccc(OS(=O)(=O)c3ccc(Br)cc3)cc2)NC(=O)OCc2ccccc2)CC1 | 68
724 |  |  |  | Cc1ccc(S(=O)(=O)Oc2ccc(C[C@H](NC(=O)OCc3ccccc3)C(=O)N3CCN(C(=O)c4ccc(C(F)(F)F)cc4)CC3)cc2)cc1 | 65
1540 |  |  |  | Cc1ccc(S(=O)(=O)Oc2ccc(C[C@H](NC(=O)OCc3ccccc3)C(=O)N3CCN(C(=O)OC(C)(C)C)CC3)cc2)cc1 | 72
861 |  |  |  | Cc1ccc(S(=O)(=O)Oc2ccc(C[C@@H](NC(=O)OCc3ccccc3)C(=O)N3CCN(C(=O)OC(C)(C)C)CC3)cc2)cc1 | 56
780 |  |  |  | CC(C)(C)OC(=O)N1CCN(C(=O)[C@H](Cc2ccc(OS(=O)(=O)c3ccc(C#N)cc3)cc2)NC(=O)OCc2ccccc2)CC1 | 60
2010 |  |  |  | Cc1ccc(S(=O)(=O)Oc2ccc(C[C@H](NC(=O)OCc3ccccc3)C(=O)N3CCN(C(=O)c4ccc(N(C)C)cc4)CC3)cc2)cc1 | 65
117 |  |  |  | O=C(N[C@@H](Cc1ccc(OS(=O)(=O)c2ccc([N+](=O)[O-])cc2)cc1)C(=O)N1CCN(C(=O)c2ccccc2)CC1)OCc1ccccc1 | 48
481 |  |  | 881 | Cc1ccc(S(=O)(=O)Oc2ccc(C[C@H](NC(=O)OCc3ccccc3)C(=O)N3CCN(C(=O)c4ccc(Br)cc4)CC3)cc2)cc1 | 78
175 |  |  | 188 | CN([C@@H](Cc1ccc(OS(=O)(=O)c2cccc3cnccc23)cc1)C(=O)N1CCN(c2ccccc2)CC1)S(=O)(=O)c1cccc2cnccc12 | 83
5880 |  |  |  | CC(C)(C)OC(=O)N1CCN(C(=O)[C@H](Cc2ccc(OS(=O)(=O)c3ccc(F)cc3)cc2)NC(=O)OCc2ccccc2)CC1 | 56
3540 |  |  |  | CC(C)(C)OC(=O)N1CCN(C(=O)[C@H](Cc2ccc(OS(=O)(=O)c3ccc(I)cc3)cc2)NC(=O)OCc2ccccc2)CC1 | 72
 | 54 |  |  | Cc1ccc(S(=O)(=O)Oc2ccc(C[C@H](NC(=O)OCc3ccccc3)C(=O)N3CCN(C(=O)c4ccc(N(C)C)cc4)[C@@H](C)C3)cc2)cc1 | 68
725 |  |  |  | CC(C)(C)OC(=O)N1CCN(C(=O)[C@H](Cc2ccc(OS(=O)(=O)c3ccc(OC(F)(F)F)cc3)cc2)NC(=O)OCc2ccccc2)CC1 | 46
504 |  |  |  | Cc1ccc(S(=O)(=O)Oc2ccc(C[C@H](NC(=O)OCc3ccccc3)C(=O)N3CCN(C(=O)c4ccccc4)C[C@@H]3C)cc2)cc1 | 45
599 |  |  |  | Cc1ccc(S(=O)(=O)Oc2ccc(C[C@H](NC(=O)OCc3ccccc3)C(=O)N3CCN(C(=O)c4ccccc4)CC3)cc2)cc1 | 70
260 |  |  |  | Cc1ccc(S(=O)(=O)Oc2ccc(C[C@H](NC(=O)OCc3ccccc3)C(=O)N3CCN(C(=O)c4ccccc4)[C@@H](C)C3)cc2)cc1 | 69
319 |  |  |  | Cc1ccc(S(=O)(=O)Oc2ccc(C[C@H](NC(=O)OCc3ccccc3)C(=O)N3CCN(C(=O)c4ccc(F)cc4)CC3)cc2)cc1 | 68
539 |  |  |  | C[C@H]1CN(C(=O)[C@H](Cc2ccc(OS(=O)(=O)c3ccc(C#N)cc3)cc2)NC(=O)OCc2ccccc2)CCN1C(=O)c1ccc(N(C)C)cc1 | 59
2460 |  |  |  | CC(C)(C)OC(=O)N1CCN(C(=O)[C@H](Cc2ccc(OS(=O)(=O)c3ccc(CBr)cc3)cc2)NC(=O)OCc2ccccc2)CC1 | 52
1360 |  |  |  | Cc1ccc(S(=O)(=O)Oc2ccc(C[C@@H](C(=O)N3CCN(C(=O)c4ccccc4)CC3)N(C)C(=O)OCc3ccccc3)cc2)cc1 | 47
 | 55 |  |  | C[C@H]1CN(C(=O)[C@H](Cc2ccc(OS(=O)(=O)c3ccc(I)cc3)cc2)NC(=O)OCc2ccccc2)CCN1C(=O)c1ccc(N(C)C)cc1 | 61
